Test results from publication PMC2720137 (Cancer cell, 2008).

Tests used:
[1] = system: Myc-tagged p110α-H1047R L814C; type: biochemical, human; details: L814C vs p110α-H1047R, 10 μM ATP
[2] = molecular target: Myc-tagged p110α-H1047R I800L (Homo sapiens, UniProt P42336, H1047R/I800L); test: In vitro PI3K assay, I800L mutant; type: biochemical; details: I800L vs p110α-H1047R, 10 μM ATP
[3] = system: phospho-Akt (Thr308, Ser473) in L814C MCF10A cells; test: Phospho-Akt western blot, L814C MCF10A cell line; type: cell-based, human; details: 1 hour treatment, serial dilutions
[4] = system: Myc-tagged p110α-H1047R I800M; type: biochemical, human; details: I800M vs p110α-H1047R, 10 μM ATP
[5] = system: MCF10A cells expressing p110α-H1047R L814C; test: MCF10A EGF-independent growth; type: cell-based, human; details: media lacking EGF, Alamar Blue
Outline: (§1)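 MCF10A cells were retrovirally transduced with pMIG p110α-H1047R mutants (IRES-GFP) after EcoR nucleofection, then FACS-sorted to >95% GFP+. Cells were seeded at 2 × 10^3 per 96-well in growth medium, and after 2 days switched to EGF-free medium with PI3K inhibitors (DMSO stocks 1:1000). Every 2 days: resazurin (120 µg/ml stock, 1:20) added for 2 h at 37°C plus 15 min RT, fluorescence read at ex 520/em 590 nm, and medium refreshed. Mean ± SEM.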

[6] = system: MCF10A cells expressing p110α-H1047R I800L; test: MCF10A EGF-independent growth; type: cell-based, human; details: media lacking EGF, Alamar Blue
Outline: as §1

[7] = system: MCF10A cells expressing p110α-H1047R I800M; test: MCF10A EGF-independent growth; type: cell-based, human; details: media lacking EGF, Alamar Blue
Outline: as §1

[8] = system: phospho-Akt (Thr308, Ser473) in I800L MCF10A cells; test: Phospho-Akt western blot, I800L MCF10A cell line; type: cell-based, human; details: for resistance of phospho-Akt levels: 1 hour treatment, serial dilutions; for change in inhibitor sensitivity of phospho-308 Akt: seen in phospho-308 Akt but not phospho-473
[9] = system: drug-permeablized YRP1 strain expressing p110α-CAAX; test: Rescue of PI3K-induced growth inhibition, yeast serial dilutions; type: cell-based, S. cerevisiae; details: 5 μM PI-103, galactose
[10] = system: phospho-Akt (Thr308, Ser473) in I800M MCF10A cells; test: Phospho-Akt western blot, I800M MCF10A cell line; type: cell-based, human; details: 1 hour treatment, serial dilutions
[11] = system: wild-type AFS92 strain expressing p110α-CAAX; test: Rescue of PI3K-induced growth inhibition, yeast serial dilutions; type: cell-based, S. cerevisiae; details: 5 μM PI-103, galactose
[12] = system: phospho-Akt in p110α-expressing MCF10A cell lines; type: cell-based, human; details: 30 μM PI-103, 1 hour, after 24 hours EGF starvation, all cell lines
Outline: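 GFP-sorted MCF10A lines transduced with p110α mutants, at 40-70% confluence, were starved 24 h in MCF10A medium lacking EGF and insulin. They were then given normal growth medium and/or inhibitor (DMSO control) for 60 min. Cells were lysed in PI3K lysis buffer (50 mM Tris pH 7.4, 300 mM NaCl, 1% Triton X-100, phosphatase/protease inhibitors) and western blotted for phospho-Akt.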

[13] = system: PI4KIIIβ with the mutation corresponding to Y836M; details: ref Balla et al., 2008; cited from earlier work
[14] = system: YRP1-pURA3-2μ-GAL1-p110αH1047R-CAAX; test: Reverse halo assay; type: cell-based, S. cerevisiae; details: 10 μl of a 10 mM DMSO stock spotted on cellulose disc, SD −URA +Galactose
[15] = system: S. cerevisiae overexpressing membrane-localized p110α; details: ref Rodriguez-Escudero et al., 2005; cited from earlier work
p110α = details: ref Brunn et al., 1996; Vlahos et al., 1994; cited from earlier work

Chain of Myc-tagged p110α-H1047R I800L (P42336 whole entry I800L/H1047R): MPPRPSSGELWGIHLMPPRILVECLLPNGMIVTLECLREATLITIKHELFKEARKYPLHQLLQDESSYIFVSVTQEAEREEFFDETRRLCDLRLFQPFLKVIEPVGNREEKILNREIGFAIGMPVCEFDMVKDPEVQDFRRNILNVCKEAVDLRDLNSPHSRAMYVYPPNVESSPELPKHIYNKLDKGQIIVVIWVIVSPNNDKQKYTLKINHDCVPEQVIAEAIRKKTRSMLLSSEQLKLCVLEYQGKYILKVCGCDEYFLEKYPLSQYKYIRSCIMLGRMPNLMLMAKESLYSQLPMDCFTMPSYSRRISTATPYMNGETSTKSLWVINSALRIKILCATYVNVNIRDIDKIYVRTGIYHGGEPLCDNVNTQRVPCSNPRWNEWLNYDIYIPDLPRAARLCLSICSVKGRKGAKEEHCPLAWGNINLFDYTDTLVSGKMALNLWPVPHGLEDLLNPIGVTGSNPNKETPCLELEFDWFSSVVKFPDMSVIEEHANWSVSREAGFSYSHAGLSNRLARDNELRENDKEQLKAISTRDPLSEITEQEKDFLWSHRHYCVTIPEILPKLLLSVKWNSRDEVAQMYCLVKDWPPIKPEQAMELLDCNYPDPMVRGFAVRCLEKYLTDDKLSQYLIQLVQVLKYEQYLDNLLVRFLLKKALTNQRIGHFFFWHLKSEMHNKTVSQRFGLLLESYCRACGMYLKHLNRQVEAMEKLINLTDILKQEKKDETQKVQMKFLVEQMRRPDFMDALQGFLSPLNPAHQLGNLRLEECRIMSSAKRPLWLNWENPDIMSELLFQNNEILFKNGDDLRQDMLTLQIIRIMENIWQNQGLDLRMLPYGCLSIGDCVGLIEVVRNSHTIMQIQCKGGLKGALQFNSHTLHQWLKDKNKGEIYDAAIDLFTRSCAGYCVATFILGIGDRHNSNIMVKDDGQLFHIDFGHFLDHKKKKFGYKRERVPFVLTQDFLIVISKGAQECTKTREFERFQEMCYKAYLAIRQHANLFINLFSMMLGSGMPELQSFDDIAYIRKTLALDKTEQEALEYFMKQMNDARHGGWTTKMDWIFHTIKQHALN

Row | Compound | decrease in inhibitor potency (mutant IC50 / WT IC50) [2] | sensitization of phospho-Akt levels [3] | decrease in inhibitor potency (mutant IC50 / WT IC50) [4] | sensitization of cell growth [5] | inhibitor resistance of EGF-independent growth [6] | inhibitor resistance of EGF-independent growth [7] | resistance of phospho-Akt levels [8] | resistance of phospho-Akt levels [10] | growth halo in reverse halo assay [14] | other results
1 | COc1ccc2c(c1OC)N=C(NC(=O)c1cccnc1)N1CCN=C21 [PIK-90] | 5-10 fold | approximately 5 fold | 5-10 fold | strong sensitization | most pronounced | most pronounced | approximately 3 fold |  |  | drug sensitization (mutant IC50 / WT IC50) [1]: more than 10 fold
2 | Oc1cccc(-c2nc(N3CCOCC3)c3oc4ncccc4c3n2)c1 [PI-103] | 5-10 fold |  | 5-10 fold | minimal or no sensitization | less dramatic | less dramatic | Significant resistance is not observed | Significant resistance is not observed |  | rescue of PI3K-induced growth inhibition [9]: completely rescues growth; rescue of PI3K-induced growth inhibition [11]: only partially rescues growth; block of phospho-Akt stimulation by EGF-containing media [12]: blocked; change in inhibitor sensitivity of phospho-308 Akt [8]: Slight resistance
3 | CC(=O)Nc1nc(C)c(-c2ccc(Cl)c(S(=O)(=O)NCCO)c2)s1 [PIK-93] | 5-10 fold | ~30 fold | 5-10 fold | strong sensitization | most pronounced | most pronounced | approximately 3 fold | approximately 10 fold |  | drug sensitization (mutant IC50 / WT IC50) [1]: approximately 100 fold; drug resistance of active mutant kinase [13]: resistant
4 | COC[C@H]1OC(=O)c2coc3c2[C@@]1(C)C1=C(C3=O)[C@@H]2CCC(=O)[C@@]2(C)C[C@H]1OC(C)=O [wortmannin] |  |  |  |  |  |  |  |  | did not produce growth halos | drug resistance of active mutant kinase [13]: resistant
5 | O=c1cc(N2CCOCC2)oc2c(-c3ccccc3)cccc12 [LY294002, 2-(4-morpholinyl)-8-phenyl-4H-1-benzopyran-4-one] |  |  |  |  |  |  |  |  | did not produce growth halos | reversal of p110α-induced growth inhibition [15]: partially reversed; potency as inhibitor of p110α and other PI3K family members (p110α): only a μM inhibitor
6 | Cc1ccc([N+](=O)[O-])cc1S(=O)(=O)N(C)/N=C/c1cnc2ccc(Br)cn12 [PIK-75] |  |  |  |  |  |  |  |  | produced only a thin ring of growth | 
7 | Cn1c(=O)n(-c2ccc(C(C)(C)C#N)cc2)c2c3cc(-c4cnc5ccccc5c4)ccc3ncc21 [BEZ-235] |  | sensitization is seen |  | minimal or no sensitization |  | less dramatic | Significant resistance is not observed | Significant resistance is not observed |  | change in inhibitor sensitivity in vitro [2]: sensitized; inhibitor sensitization of EGF-independent growth [6]: sensitized; change in inhibitor sensitivity of phospho-308 Akt [8]: sensitization
